Assay outcomes as filed in PubChem.
dFosB act = mouse delta FosB homodimer activation; P13346; purified delta FosB, TAMRA-CDK5 oligo fluorescence polarization; percent of positive-control signal above neutral wells; activation, % at 25 µM; hit rate 0.99% among 340,000; AID 493131;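 active = mean activation above about 17%, with every replicate also reaching it, limit read from the data, passing the limit was not always enough; inconclusive = only one of the two conditions met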
Target sequence (P13346 whole entry, looked up): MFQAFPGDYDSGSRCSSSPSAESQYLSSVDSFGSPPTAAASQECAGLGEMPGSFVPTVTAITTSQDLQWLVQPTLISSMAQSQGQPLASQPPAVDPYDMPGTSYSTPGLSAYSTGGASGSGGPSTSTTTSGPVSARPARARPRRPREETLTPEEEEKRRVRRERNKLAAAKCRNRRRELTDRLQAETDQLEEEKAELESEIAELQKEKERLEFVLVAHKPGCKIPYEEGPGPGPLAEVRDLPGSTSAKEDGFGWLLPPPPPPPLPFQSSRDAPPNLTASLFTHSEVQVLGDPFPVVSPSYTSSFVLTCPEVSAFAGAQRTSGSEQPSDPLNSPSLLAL
RAD52 inh = inhibitors of human RAD52 DNA annealing; recombinant RAD52 DNA annealing, FRET fluorescence; inhibition, % at 18.7 µM; hit rate 0.46% among 360,000; AID 651710;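 active = every replicate showing at least 50% inhibition; inconclusive = mean inhibition at least 50% but not in every replicate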
Target sequence (P43351 whole entry, looked up): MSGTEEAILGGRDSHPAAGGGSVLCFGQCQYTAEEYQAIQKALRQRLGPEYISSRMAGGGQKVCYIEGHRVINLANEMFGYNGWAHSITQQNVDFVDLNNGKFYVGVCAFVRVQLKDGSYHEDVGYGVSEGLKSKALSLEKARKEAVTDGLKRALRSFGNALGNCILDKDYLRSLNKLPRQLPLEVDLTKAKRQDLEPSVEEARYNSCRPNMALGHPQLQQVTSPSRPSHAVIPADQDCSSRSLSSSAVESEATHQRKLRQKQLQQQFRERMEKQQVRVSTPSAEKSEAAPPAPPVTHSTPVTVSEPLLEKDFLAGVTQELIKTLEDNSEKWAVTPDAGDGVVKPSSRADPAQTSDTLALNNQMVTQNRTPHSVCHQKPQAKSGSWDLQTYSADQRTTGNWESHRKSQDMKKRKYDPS
AF4-AF9 inh = MLL-AF4/AF9 protein interaction inhibition. AlphaScreen, biotin-AF4 peptide binding to FLAG-AF9. inhibition, % at 10 µM. P42568. AID 651704. hit rate 0.47% among 350,000;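 active = every replicate reaching a set inhibition limit, whatever the replicate mean, cut at about 25% in these data; inconclusive = mean inhibition reaches that limit but some replicates miss it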
S100A4 MyoIIA = blocks human S100A4 binding to myosin IIA peptide | AID 652163 | inhibition, % at 10.7 µM | P26447 | S100A4/TAMRA-MyoIIA peptide fluorescence polarization | hit rate 0.14% among 360,000;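 active = mean inhibition of at least 70% across replicates, with every replicate also reaching that level; inconclusive = mean inhibition reaches 70% but some replicates fall short; inactive = mean inhibition below 70%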
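Test system – S100A4 monomer (human) · Compound – single-point compound testing · Schedule – 5 min incubation before reading · Probe or stimulus – TAMRA-labelled myosin IIA heavy-chain peptide probe, 5 nM · Benchmarks – neutral control DMSO, positive control TFP · Medium – Calcium-containing HEPES buffer, pH 7.2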
RAD54 inh = blocks human RAD54 Holliday junction branch migration; Q92698; FAM/BHQ fluorescence; inhibition, % at 10.4 µM; hit rate 0.14% among 360,000;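 active = mean normalized replicate activity at least 40 and at least half of replicates scoring 40 or more; inconclusive = only one of the two criteria met; inactive = mean below 40 and under half of replicates reaching 40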;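 note: inhibitors cause a drop in the FAM fluorescence signal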
Of the large screens only hits and unclear results are named; the others gave an inactive call; ! = not active in a repeat. Sampled rows, rich in hits. Any-hit rate of the full collection: about 1.5%.

COC(=O)C1Cc2c([nH]c3ccccc23)C2(CCN(Cc3ccccc3)CC2)N1 (stereo unspecified)	AF4-AF9 inh 30
O=C(c1ccc(F)cc1)N1CCCCN2[C@@H](CO)[C@H](c3ccc(-c4ccc(F)cc4)cc3)[C@@H]2C1	none (no result: dFosB act)
CO[C@H]1CN(C)C(=O)c2cc(NC(=O)Nc3cccc(F)c3)ccc2OC[C@H](C)N(C)C[C@@H]1C	none (no result: dFosB act)
C[C@H]1CN([C@@H](C)CO)C(=O)c2cc(NC(=O)NC3CCCCC3)ccc2O[C@H]1CN(C)Cc1ccc(-c2ccccc2)cc1	none (no result: dFosB act)
O=C(Nc1cc(F)ccc1F)N1CCCCN2[C@H](C1)[C@H](c1ccc(C3=CCCCC3)cc1)[C@@H]2CO	none (no result: dFosB act)
C#CCOCCOCCOCCNc1nc(N2CCN(C(=O)[C@H](CCCCN)n3cc(CN)nn3)CC2)nc(N2CCN(C(=O)[C@H](CCCCN)n3cc([C@@H](N)CC(N)=O)nn3)CC2)n1	AF4-AF9 inh 40
Cc1ccc(S(=O)(=O)N(C)C[C@@H]2OCCCC[C@H](C)Oc3ccc(NC(=O)NC4CCCCC4)cc3C(=O)N([C@@H](C)CO)C[C@H]2C)cc1	AF4-AF9 inh 26 (no result: dFosB act)
COc1ccc(NC(=O)N[C@H]2CC[C@H](CCn3cc(C4(O)CCCC4)nn3)O[C@H]2CO)cc1	none (no result: dFosB act)
Oc1c(C(Nc2ccccn2)c2cccnc2)cc(Cl)c2cccnc12 (stereo unspecified)	AF4-AF9 inh 43 (no result: RAD54 inh)
C[C@@H]1CN([C@@H](C)CO)C(=O)c2cc(NC(=O)Nc3ccc(C(F)(F)F)cc3)ccc2O[C@H]1CN(C)C(=O)NC1CCCCC1	none (no result: dFosB act)
O=C(c1ccc(NC2=NC3CS(=O)(=O)CC3S2)cc1)N1CCN(c2ccccc2F)CC1 (stereo unspecified)	AF4-AF9 inh 48.3
CNC[C@H]1Oc2c(NC(=O)Nc3ccc(C(F)(F)F)cc3)cccc2C(=O)N([C@H](C)CO)C[C@@H]1C	none (no result: dFosB act)
CCN(CC)Cc1c(C(=O)N/N=C(\C)c2ccncc2)nnn1-c1nonc1N	AF4-AF9 inh 43 (no result: RAD54 inh)
O=C(C[C@@H]1CC[C@@H](NC(=O)Nc2ccccc2F)[C@@H](CO)O1)NCc1ccc(F)cc1	none (no result: dFosB act, RAD54 inh)
CN1c2ccc(-c3ccccc3)cc2[C@@H]2[C@@H](CCN2C(=O)c2cccc(F)c2)[C@@H]1CO	S100A4 MyoIIA 130 (no result: dFosB act)
COc1ccc(N=C2S/C(=C\c3ccc(OCC(=O)O)cc3)C(=O)N2CCc2c[nH]c3ccccc23)cc1	AF4-AF9 inh 35 (no result: RAD54 inh)
O=C(C[C@H]1CC[C@@H](NC(=O)CCN2CCCCC2)[C@H](CO)O1)Nc1ccccc1	none (no result: dFosB act, RAD54 inh)
C[C@@H]1CN([C@H](C)CO)C(=O)c2cc(NC(=O)CCN3CCOCC3)ccc2O[C@H]1CN(C)S(=O)(=O)c1cccs1	none (no result: dFosB act)
COc1ccccc1CN1C[C@@H](C)[C@@H](OC)CN(C)C(=O)c2ccc(NC(C)=O)cc2OC[C@H]1C	none (no result: dFosB act)
COc1ccc(OC)c(NC(=O)CSc2nc3scc(C)c3c(=O)[nH]2)c1	none
C[C@@H]1CN([C@@H](C)CO)C(=O)c2cc(NC(=O)CCC(F)(F)F)ccc2O[C@@H]1CN(C)C(=O)Nc1ccc(F)cc1	S100A4 MyoIIA 96 (no result: dFosB act)
C[C@@H]1CN([C@@H](C)CO)C(=O)c2cc(N(C)C)ccc2O[C@@H](C)CCCCO[C@@H]1CN(C)Cc1ccccc1	none (no result: dFosB act)
O=C(c1cccc(F)c1)N1CC[C@@H]2[C@@H](CO)Nc3ccc(-c4ccccc4)cc3[C@@H]21	AF4-AF9 inh 31 (no result: dFosB act, RAD54 inh)
CCN(CC)CCCCN1c2ccccc2Sc2ccccc21	AF4-AF9 inh 25.4
CN(C)c1ccc(N=Nc2nc3ccccc3n2C)cc1	dFosB act 21
C[C@@H]1CN([C@@H](C)CO)C(=O)c2cc(NC(=O)CCCN(C)C)ccc2O[C@H]1CN(C)Cc1ccc(Cl)c(Cl)c1	none (no result: dFosB act)
COc1cccc(C(=O)Nc2ccc(-c3nc4ccccc4o3)c(O)c2)c1	none (no result: RAD52 inh, AF4-AF9 inh, S100A4 MyoIIA)
CN1CCN(C(=O)C[C@@H]2C=C[C@H](NC(=O)c3ccc4c(c3)OCO4)[C@@H](CO)O2)CC1	none (no result: dFosB act)
COc1ccc2c3c([nH]c2c1)[C@H](CO)N(C(=O)c1cccnc1)CC31CCN(Cc2cccnc2)CC1	none (no result: dFosB act, RAD54 inh)
C[C@H]1CN([C@@H](C)CO)S(=O)(=O)c2ccc(C#CC3CCCCC3)cc2O[C@H]1CN(C)C	RAD52 inh 53.3 (no result: dFosB act)
C[C@@H]1CN([C@@H](C)CO)C(=O)c2cc(NC(=O)CCCCCC(=O)Nc3ccccc3N)ccc2O[C@H]1CN(C)C(=O)Nc1ccc2c(c1)OCO2	S100A4 MyoIIA 119 (no result: dFosB act, RAD54 inh)
CCCCCCCCCCOC(=O)Cn1c(COc2ccc(OC)cc2)[n+](C)c2ccccc21	dFosB act 40!, RAD54 inh 58! (no result: RAD52 inh, AF4-AF9 inh, S100A4 MyoIIA)
COC(=O)c1c(N)n(CCCN2CCOCC2)c2nc3ccccc3nc12	RAD54 inh 79 (no result: RAD52 inh, AF4-AF9 inh, S100A4 MyoIIA)
COc1ccc(CNC(=O)Nc2cccc(Cl)c2)cc1	dFosB act 24 (no result: RAD52 inh, AF4-AF9 inh, S100A4 MyoIIA)
O=C(CC1CC1)Nc1ccc2c(c1)[C@@H]1C[C@H](CC(=O)N3CCc4ccccc4C3)O[C@@H](CO)[C@@H]1O2	none (no result: dFosB act)
CCOC(=O)Cn1c(COc2ccccc2OC)[n+](C)c2ccccc21	none (no result: dFosB act)
CC1(c2nnc(-c3ccncc3)o2)CC(c2ccc(F)cc2)=NO1 (stereo unspecified)	AF4-AF9 inh 34
COc1ccc(NC(=O)N(C)C[C@H]2Oc3c(NC(=O)NC4CCCCC4)cccc3C(=O)N([C@H](C)CO)C[C@@H]2C)cc1	none
COC(=O)c1ccc(CN2CC(=O)N3[C@@H](CO)[C@H](c4ccc(-c5cccnc5)cc4)[C@@H]3C2)cc1	none (no result: dFosB act, RAD54 inh)
CSCC[C@H](NC(=O)c1ccc(Cl)c([N+](=O)[O-])c1)c1nc2ccccc2[nH]1	none (no result: RAD52 inh, AF4-AF9 inh, S100A4 MyoIIA)
N#Cc1ccc(-c2ccc([C@@H]3[C@@H](CO)N4C(=O)CN(C(=O)C5CC5)C[C@H]34)cc2)cc1	S100A4 MyoIIA 82.5 (no result: dFosB act, RAD54 inh)
Cc1cc(Nc2ccc(Cl)cc2)nc(NCc2ccccc2)n1	dFosB act 38 (no result: RAD52 inh, AF4-AF9 inh, S100A4 MyoIIA)
CCN1/C(=C/c2ccc3cccc(C)c3[n+]2CC)Sc2ccccc21	dFosB act 66 (no result: RAD52 inh, AF4-AF9 inh, S100A4 MyoIIA)
COc1ccc(CN2C(=O)c3ccccc3C2=O)cc1C(=O)Nc1ccccc1N1CCOCC1	none (no result: RAD54 inh)
O=C(C[C@@H]1C[C@@H]2c3cc(NC(=O)C4CCOCC4)ccc3O[C@@H]2[C@H](CO)O1)NCc1cc(F)ccc1F	none (no result: dFosB act)
